High-throughput results from PubChem BioAssay.
KCNK3 block = human KCNK3 channel inhibition, primary screen. O14649. CHO-KCNK3 thallium flux, FluxOR fluorescence; hits give low values. B-score at 10 µM. 0.84% of 340,000 active. AID 602410;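 active = B-score under library mean minus 4 SD, starting fluorescence ratio at most library mean plus 5 SD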;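 also: more negative B-score means stronger inhibition of thallium flux through KCNK3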
Target sequence (O14649 whole entry, looked up): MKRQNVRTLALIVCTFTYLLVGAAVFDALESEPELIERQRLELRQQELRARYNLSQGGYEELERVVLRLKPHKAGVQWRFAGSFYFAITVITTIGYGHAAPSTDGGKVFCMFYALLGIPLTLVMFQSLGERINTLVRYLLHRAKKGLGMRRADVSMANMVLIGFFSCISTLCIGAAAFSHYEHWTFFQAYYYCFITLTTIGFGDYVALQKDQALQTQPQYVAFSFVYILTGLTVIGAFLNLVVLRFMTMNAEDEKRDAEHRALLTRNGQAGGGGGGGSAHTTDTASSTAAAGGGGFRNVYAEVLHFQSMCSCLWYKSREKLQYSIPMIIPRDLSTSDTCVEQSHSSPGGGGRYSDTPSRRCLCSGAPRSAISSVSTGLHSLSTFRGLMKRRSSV
KCNQ1 inh = human KCNQ1 channel inhibition; CHO-K1 KCNQ1, FluxOR thallium flux fluorescence; hits give high values; B-score at 10 µM; 1.3% of 310,000 active; AID 2642;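 active = compounds whose thallium flux B-score, printed positive for inhibition, exceeds three library SD while starting fluorescence stays within three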;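 also: channel opened by potassium depolarization with thallium stimulus after 20 min compound exposure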
Kir21 block = inhibitors of mouse Kir2.1 inward-rectifier potassium channel | HEK293-Kir2.1, FluxOR thallium flux fluorescence; hits give low values | P35561 | B-score at 10 µM | 0.85% of 310,000 active;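 active = fluorescence ratio B-score at or below minus 3 SD of library scores, with starting-brightness B-score within 2 SD, cut at about -4.2 in these data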;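 also: channel flux triggered by added potassium and thallium sulfate stimulus; B-score of peak minus minimum fluorescence over baseline after thallium stimulus; more negative B-score means stronger Kir2.1 block with less thallium influx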
KCNK9 inh = blocks the human KCNK9 two-pore domain potassium channel | HEK293 KCNK9, FluxOR thallium flux fluorescence; hits give low values | B-score at 10 µM | 1.2% of 310,000 active | AID 488922;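 active = ratio B-score over 3 SD below the library mean, with starting fluorescence within 5 SD of its mean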;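 also: negative B-score means less thallium flux so channel inhibition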
KCNQ1 pot = human KCNQ1 channel potentiation or activation; P51787; CHO-K1 KCNQ1, thallium flux FluxOR fluorescence; hits give high values; B-score at 10 µM; 0.35% of 310,000 active;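 active = fluorescence ratio B-score, a plate-corrected score, at least three library SD, with initial intensity B-score within 5 SD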
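assay system = KCNQ1-transfected CHO-K1 cells | medium = assay buffer with matched DMSO | probe or stimulus = depolarizing K+/Tl+ stimulus, K2SO4 and Tl2SO4 each 12.5 mM in 5x stock | dosing = single dose | incubation = dye 90 min, compound 20 min, room temperature | detection = kinetic FluxOR fluorescence, 10 s baseline plus 110 s post-stimulus | evaluation = ratio B score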
hERG rescue = hERG (human) protection from proarrhythmic block; 0.51% of 310,000 active; Q12809; CHO-hERG, FluxOR thallium flux, dofetilide IC70 present; activation (rescue from dofetilide block), less the hit threshold, % at 10 µM;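 active = activation above the mean of controls blocked by dofetilide plus 5 SD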;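 also: thallium influx through hERG after potassium depolarization seen as dye fluorescence rise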
The depositor's hits bear a star; i = inactive; · = no result given. Rows were chosen to be rich in hits. Some 3.7% of all compounds tested hit in one or more screens of this group.

SMILES | KCNK3 block | KCNQ1 inh | Kir21 block | KCNK9 inh | KCNQ1 pot | hERG rescue
Cc1nn(C)cc1CN(C)Cc1c(C(=O)N(C)Cc2ccccc2)nc2ccccn12 | i | i | 1.82 | i | i | 6.5*
COC(=O)c1[nH]c2cc(C)ccc2c1NC(=O)CN1CCN(C(=O)c2ccco2)CC1 | i | i | 1.38 | i | i | -2.0
Cn1c(=O)c2c(ncn2CC(=O)OCc2ccccc2)n(C)c1=O | i | i | 2.83 | i | i | 5.3*
O=[N+]([O-])c1ccc(CSc2ccc(S(=O)(=O)N3CCCCC3)cn2)cc1 | i | · | · | · | · | ·
O=C(Nc1nc(-c2ccc(S(=O)(=O)N3CCCCCC3)cc2)cs1)c1cccs1 | i | i | -3.18 | i | i | -11.2
O=C(c1cc(C(=O)NCCc2ccccc2)c(=O)n(CCc2ccccc2)c1)c1cc(Cl)ccc1O | i | 10* | 0.48 | i | i | -14.3
COc1ccc(OC)c(-c2csc(NC(=O)Cc3cc(OC)c(OC)c(OC)c3)n2)c1 | i | i | 0.37 | i | i | -4.6
Cc1ccc(C(C)C)c(OCCN(C)C)c1 | i | i | -0.23 | i | i | 6.6*
O=C1ON=C(c2ccccc2)/C1=C/c1ccc(O)c(O)c1 | i | i | -5.22* | i | i | -15.7
CCN(CC)CCCNc1ccc(-c2nnc(-c3ccc(OCC(C)C)cc3)o2)cn1 | i | 9* | -6.55* | i | i | -25.2
O=C(NC(=S)Nc1ccccc1)c1ccc(-c2ccccc2)cc1 | i | i | -0.52 | i | i | -6.0
Cc1ccc(NC(=O)CSc2nnc(C3CC3)n2CC2CCCO2)cc1C (configuration not stated) | i | i | -0.11 | i | i | -3.2
COc1cccc(-c2ocnc2C(=O)Nc2ccc(N3CCOCC3)cc2N2CCOCC2)c1 | i | i | -0.06 | i | i | -7.0
CCCC[n+]1c(C)sc2cc(OC)ccc21 | i | i | -0.09 | i | i | -11.0
Cc1ccc(C(C)C)c(OCc2n[nH]c(=S)o2)c1 | i | i | 0.24 | i | 8* | -2.3
O=C(c1cnn(C(=O)c2ccco2)c1)c1ccccc1O | i | · | · | · | · | ·
Cc1ccc(S(=O)(=O)N(C)CC(O)Cn2c3ccccc3c3ccccc32)cc1 (configuration not stated) | i | i | -1.68 | i | i | 0.9
CCOC(=O)CSc1nc(-c2ccccc2)nc2ccccc12 | i | i | 0.66 | i | i | -9.0
Cc1ccc(S(=O)(=O)N(C)C)cc1NC(=O)COC(=O)/C(=C/c1ccc(F)cc1)c1cccs1 | i | i | -2.03 | -7.33* | i | -7.3
CCOC(=O)C(=Cc1cc(=O)c(OC)co1)C(=O)OCC | i | i | -7.35* | i | 10* | -1.1
CC(C)CC(C(=O)NC(C)(C)C)N(Cc1ccccc1Cl)C(=O)c1snc(C(N)=O)c1N (configuration not stated) | i | i | -0.48 | i | i | -3.2
CCCN(CC(=O)Nc1ccccc1C)C(=O)c1ccc(N2CCCCC2)c([N+](=O)[O-])c1 | i | i | 0.19 | i | i | -13.2
CC(C)CCn1c(=O)c2ccccc2n2c(CCl)nnc12 | i | i | -1.72 | i | i | -10.6
COc1ccc(S(=O)(=O)N2CCN(C(=O)c3ccc(NC(C)=O)cc3)CC2)cc1 | i | · | · | · | · | ·
S=c1[nH]c(-c2ccccc2)cs1 | i | i | 1.82 | i | 44* | 60.6*
CCn1cc(CCC(=O)NCc2ccccc2OC)c2ccccc21 | i | i | -6.67* | i | i | -4.6
O=C(N/N=C\c1ccc(-c2ccccc2[N+](=O)[O-])o1)C1COc2ccccc2O1 (configuration not stated) | i | i | 0.11 | -6.84* | i | -20.5
Cc1ccc(S(=O)(=O)N2CCOCC2)cc1NC(=O)COC(=O)Cc1ccccc1 | i | · | · | · | · | ·
CCc1ccccc1NC1=NCC(=O)N1Cc1ccc(OC)cc1 | i | i | -4.86* | i | i | 0.9
